Assay results published in ChEMBL document CHEMBL1955770, “Inhibition of S/G2 phase CDK4 reduces mitotic fidelity” (J Biol Chem, 2006).

Tests used:
[1] = target: Dual specificity protein kinase CLK4 (Homo sapiens) (UniProt Q9HAZ1); test: Inhibition of CLK4 at 1 uM
[2] = target: Serine/threonine-protein kinase 10 (Homo sapiens) (UniProt O94804); test: Inhibition of STK10 at 1 uM
[3] = target: Ephrin type-A receptor 6 (Homo sapiens) (UniProt Q9UF33); test: Inhibition of EPHA6 at 1 uM
[4] = target: Membrane-associated tyrosine- and threonine-specific cdc2-inhibitory kinase (Homo sapiens) (UniProt Q99640); test: Inhibition of PKMYT1 at 1 uM
[5] = target: Tyrosine-protein kinase HCK (Homo sapiens) (UniProt P08631); test: Inhibition of HCK at 1 uM
[6] = target: Tyrosine-protein kinase JAK2 (Homo sapiens) (UniProt O60674); test: Inhibition of JAK2(Kin.Dom.2) at 1 uM
[7] = target: Protein-tyrosine kinase 2-beta (Homo sapiens) (UniProt Q14289); test: Inhibition of PTK2B at 1 uM
[8] = target: Serine/threonine-protein kinase Nek2 (Homo sapiens) (UniProt P51955); test: Inhibition of NEK2 at 1 uM
[9] = target: Casein kinase I isoform epsilon (Homo sapiens) (UniProt P49674); test: Inhibition of CSNK1E at 1 uM
[10] = target: Calcium/calmodulin-dependent protein kinase type 1G (Homo sapiens) (UniProt Q96NX5); test: Inhibition of CAMK1G at 1 uM
How it was run: (§1)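 Competition binding screen across a kinase panel with compound at 1 μM. Read-out is % competition. Kinases not hit at this concentration were scored '<50'. No Kd was determined for hits.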

[11] = target: Calcium/calmodulin-dependent protein kinase type 1D (Homo sapiens) (UniProt Q8IU85); test: Inhibition of CAMK1D at 1 uM; how it was run: as §1
[12] = target: Mitogen-activated protein kinase 10 (Homo sapiens) (UniProt P53779); test: Inhibition of JNK3 at 1 uM
[13] = target: Proto-oncogene tyrosine-protein kinase Src (Homo sapiens, UniProt P12931); test: Inhibition of SRC at 1 uM
[14] = target: Serine/threonine-protein kinase PAK 4 (Homo sapiens) (UniProt O96013); test: Inhibition of PAK4 at 1 uM
[15] = target: Phosphorylase b kinase gamma catalytic chain, skeletal muscle/heart isoform (Homo sapiens) (UniProt Q16816); test: Inhibition of PHKG1 at 1 uM
[16] = target: Tyrosine-protein kinase SYK (Homo sapiens) (UniProt P43405); test: Inhibition of SYK at 1 uM
[17] = target: Ribosomal protein S6 kinase alpha-5 (Homo sapiens) (UniProt O75582); test: Inhibition of RPS6KA5 Kin.Dom.1 at 1 uM
[18] = target: TRAF2 and NCK-interacting protein kinase (Homo sapiens) (UniProt Q9UKE5); test: Inhibition of TNIK at 1 uM
Chain of TRAF2 and NCK-interacting protein kinase (Homo sapiens) (Q9UKE5 whole entry, looked up): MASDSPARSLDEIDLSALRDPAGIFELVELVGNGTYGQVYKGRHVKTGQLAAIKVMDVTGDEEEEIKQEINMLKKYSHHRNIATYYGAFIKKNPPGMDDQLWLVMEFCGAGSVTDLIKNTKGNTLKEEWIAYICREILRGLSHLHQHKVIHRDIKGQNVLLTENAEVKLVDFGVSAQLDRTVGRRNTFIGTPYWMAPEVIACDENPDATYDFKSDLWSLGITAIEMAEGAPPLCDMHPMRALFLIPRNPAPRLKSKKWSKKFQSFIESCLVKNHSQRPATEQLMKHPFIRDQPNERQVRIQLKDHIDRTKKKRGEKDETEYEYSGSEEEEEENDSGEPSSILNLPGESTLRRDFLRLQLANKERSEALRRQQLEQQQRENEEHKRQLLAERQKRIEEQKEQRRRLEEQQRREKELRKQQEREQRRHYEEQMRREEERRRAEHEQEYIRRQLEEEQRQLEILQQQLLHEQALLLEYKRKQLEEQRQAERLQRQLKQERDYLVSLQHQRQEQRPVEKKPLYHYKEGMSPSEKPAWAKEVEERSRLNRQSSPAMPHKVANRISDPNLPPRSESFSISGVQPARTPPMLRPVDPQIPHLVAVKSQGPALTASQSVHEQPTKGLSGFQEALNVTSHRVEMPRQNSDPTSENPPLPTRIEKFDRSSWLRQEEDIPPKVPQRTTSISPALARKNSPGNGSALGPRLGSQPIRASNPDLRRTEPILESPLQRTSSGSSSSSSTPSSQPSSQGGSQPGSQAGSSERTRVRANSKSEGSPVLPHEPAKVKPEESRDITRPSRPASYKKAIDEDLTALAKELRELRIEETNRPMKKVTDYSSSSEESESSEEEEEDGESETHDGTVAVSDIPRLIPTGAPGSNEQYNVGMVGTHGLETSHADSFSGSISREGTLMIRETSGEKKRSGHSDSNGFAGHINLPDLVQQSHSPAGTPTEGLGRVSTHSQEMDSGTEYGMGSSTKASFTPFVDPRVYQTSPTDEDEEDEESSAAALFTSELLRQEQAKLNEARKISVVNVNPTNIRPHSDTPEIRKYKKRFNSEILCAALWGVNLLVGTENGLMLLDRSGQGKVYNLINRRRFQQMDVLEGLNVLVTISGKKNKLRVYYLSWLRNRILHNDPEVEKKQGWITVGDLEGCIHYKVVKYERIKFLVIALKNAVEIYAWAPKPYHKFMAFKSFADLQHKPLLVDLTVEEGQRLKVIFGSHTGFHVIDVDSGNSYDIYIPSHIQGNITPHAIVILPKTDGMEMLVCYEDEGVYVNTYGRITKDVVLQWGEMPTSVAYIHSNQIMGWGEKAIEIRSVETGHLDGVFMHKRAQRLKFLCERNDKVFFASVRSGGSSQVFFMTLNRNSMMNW

[19] = target: Mitogen-activated protein kinase 8 (Homo sapiens) (UniProt P45983); test: Inhibition of JNK1 at 1 uM
Chain of Mitogen-activated protein kinase 8 (Homo sapiens) (P45983 whole entry): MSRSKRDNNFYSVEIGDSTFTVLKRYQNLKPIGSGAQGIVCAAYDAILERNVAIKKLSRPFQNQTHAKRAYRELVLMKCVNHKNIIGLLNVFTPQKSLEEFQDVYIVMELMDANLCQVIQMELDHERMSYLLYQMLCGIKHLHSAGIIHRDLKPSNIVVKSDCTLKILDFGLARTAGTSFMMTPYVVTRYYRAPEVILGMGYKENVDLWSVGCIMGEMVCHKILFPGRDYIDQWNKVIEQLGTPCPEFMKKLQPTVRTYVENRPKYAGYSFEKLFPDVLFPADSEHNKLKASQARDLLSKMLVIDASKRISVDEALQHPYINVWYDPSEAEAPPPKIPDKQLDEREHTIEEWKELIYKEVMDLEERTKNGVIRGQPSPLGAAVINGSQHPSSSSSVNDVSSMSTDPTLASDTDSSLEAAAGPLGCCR

[20] = target: Serine/threonine-protein kinase PAK 5 (Homo sapiens) (UniProt Q9P286); test: Inhibition of PAK7/PAK5 at 1 uM
[21] = target: Serine/threonine-protein kinase 17A (Homo sapiens) (UniProt Q9UEE5); test: Inhibition of STK17A at 1 uM
[22] = target: Serine/threonine-protein kinase 16 (Homo sapiens) (UniProt O75716); test: Inhibition of STK16 at 1 uM
Chain of Serine/threonine-protein kinase 16 (Homo sapiens) (O75716 whole entry): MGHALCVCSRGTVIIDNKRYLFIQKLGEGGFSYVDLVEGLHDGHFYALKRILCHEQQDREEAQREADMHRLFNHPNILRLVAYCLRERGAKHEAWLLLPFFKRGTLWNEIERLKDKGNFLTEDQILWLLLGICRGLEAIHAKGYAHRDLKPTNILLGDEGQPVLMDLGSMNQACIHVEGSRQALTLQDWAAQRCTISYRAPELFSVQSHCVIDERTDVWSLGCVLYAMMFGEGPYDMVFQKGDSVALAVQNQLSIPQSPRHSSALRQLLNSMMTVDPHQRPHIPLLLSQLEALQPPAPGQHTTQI

[23] = target: Aurora kinase A (Homo sapiens) (UniProt O14965); test: Inhibition of AURKA at 1 uM; how it was run: as §1
[24] = target: Serine/threonine-protein kinase PAK 1 (Homo sapiens) (UniProt Q13153); test: Inhibition of PAK1 at 1 uM
[25] = target: Death-associated protein kinase 3 (Homo sapiens) (UniProt O43293); test: Inhibition of DAPK3 at 1 uM
Chain of Death-associated protein kinase 3 (Homo sapiens) (O43293 whole entry, looked up): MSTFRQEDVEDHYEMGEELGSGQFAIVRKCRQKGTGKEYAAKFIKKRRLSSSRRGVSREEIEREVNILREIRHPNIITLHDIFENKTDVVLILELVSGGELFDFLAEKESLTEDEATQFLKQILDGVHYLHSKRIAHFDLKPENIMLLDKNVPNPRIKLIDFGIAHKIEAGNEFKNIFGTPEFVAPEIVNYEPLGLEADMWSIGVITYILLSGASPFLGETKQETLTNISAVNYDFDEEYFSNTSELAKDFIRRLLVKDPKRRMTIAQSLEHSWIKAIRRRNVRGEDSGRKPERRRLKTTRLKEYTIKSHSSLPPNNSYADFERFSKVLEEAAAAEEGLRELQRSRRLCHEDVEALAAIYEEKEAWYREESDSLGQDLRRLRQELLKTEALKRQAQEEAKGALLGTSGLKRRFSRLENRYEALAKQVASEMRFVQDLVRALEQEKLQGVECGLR

[26] = target: Mitogen-activated protein kinase 1 (Homo sapiens) (UniProt P28482); test: Inhibition of ERK2 at 1 uM
[27] = target: Activated CDC42 kinase 1 (Homo sapiens) (UniProt Q07912); test: Inhibition of ACK1 at 1 uM; how it was run: as §1
Chain of Activated CDC42 kinase 1 (Homo sapiens) (Q07912 whole entry, looked up): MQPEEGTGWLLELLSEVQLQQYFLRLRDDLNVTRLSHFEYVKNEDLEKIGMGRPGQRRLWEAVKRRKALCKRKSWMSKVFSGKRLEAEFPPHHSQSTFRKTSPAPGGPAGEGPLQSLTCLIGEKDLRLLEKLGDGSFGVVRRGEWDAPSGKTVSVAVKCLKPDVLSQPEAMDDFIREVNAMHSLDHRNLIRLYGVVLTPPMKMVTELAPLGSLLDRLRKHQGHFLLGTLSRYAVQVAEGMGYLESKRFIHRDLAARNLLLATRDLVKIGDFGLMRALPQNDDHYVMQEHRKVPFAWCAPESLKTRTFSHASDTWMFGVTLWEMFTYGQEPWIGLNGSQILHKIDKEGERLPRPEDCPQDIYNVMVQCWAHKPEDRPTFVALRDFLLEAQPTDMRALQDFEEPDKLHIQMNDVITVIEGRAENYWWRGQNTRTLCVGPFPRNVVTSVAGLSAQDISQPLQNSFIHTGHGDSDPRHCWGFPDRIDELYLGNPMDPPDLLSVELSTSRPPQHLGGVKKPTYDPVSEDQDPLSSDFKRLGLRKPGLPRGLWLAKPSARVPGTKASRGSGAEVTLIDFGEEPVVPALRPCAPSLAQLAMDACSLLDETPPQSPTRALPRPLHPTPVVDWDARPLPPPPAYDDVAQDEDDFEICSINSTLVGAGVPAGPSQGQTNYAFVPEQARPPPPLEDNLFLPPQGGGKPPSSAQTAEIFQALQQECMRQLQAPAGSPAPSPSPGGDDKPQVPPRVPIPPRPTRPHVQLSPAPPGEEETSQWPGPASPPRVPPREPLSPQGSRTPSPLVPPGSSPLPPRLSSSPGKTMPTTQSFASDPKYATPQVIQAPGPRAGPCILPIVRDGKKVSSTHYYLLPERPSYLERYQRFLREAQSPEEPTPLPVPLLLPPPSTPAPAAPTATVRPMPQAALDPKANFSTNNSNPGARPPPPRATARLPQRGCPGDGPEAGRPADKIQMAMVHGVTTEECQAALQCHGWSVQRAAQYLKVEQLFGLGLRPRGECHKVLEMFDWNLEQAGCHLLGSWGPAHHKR

[28] = target: Ribosomal protein S6 kinase alpha-3 (Homo sapiens) (UniProt P51812); test: Inhibition of RPS6KA3 Kin.Dom.1 at 1 uM
[29] = target: Cyclin-dependent kinase 16 (Homo sapiens) (UniProt Q00536); test: Inhibition of PCTK1 at 1 uM
[30] = target: Serine/threonine-protein kinase 36 (Homo sapiens) (UniProt Q9NRP7); test: Inhibition of STK36 at 1 uM
[31] = target: Serine/threonine-protein kinase STK11 (Homo sapiens) (UniProt Q15831); test: Inhibition of STK11 at 1 uM
[32] = target: Tyrosine-protein kinase FRK (Homo sapiens) (UniProt P42685); test: Inhibition of FRK at 1 uM
[33] = target: Ephrin type-A receptor 4 (Homo sapiens) (UniProt P54764); test: Inhibition of EPHA4 at 1 uM
[34] = target: Casein kinase I isoform gamma-2 (Homo sapiens) (UniProt P78368); test: Inhibition of CSNK1G2 at 1 uM
[35] = target: Ephrin type-B receptor 4 (Homo sapiens) (UniProt P54760); test: Inhibition of EPHB4 at 1 uM
[36] = target: Focal adhesion kinase 1 (Homo sapiens) (UniProt Q05397); test: Inhibition of PTK2 at 1 uM
[37] = target: Casein kinase I isoform gamma-1 (Homo sapiens) (UniProt Q9HCP0); test: Inhibition of CSNK1G1 at 1 uM
[38] = target: Tyrosine-protein kinase Fgr (Homo sapiens) (UniProt P09769); test: Inhibition of FGR at 1 uM
Chain of Tyrosine-protein kinase Fgr (Homo sapiens) (P09769 2-529 limits assumed): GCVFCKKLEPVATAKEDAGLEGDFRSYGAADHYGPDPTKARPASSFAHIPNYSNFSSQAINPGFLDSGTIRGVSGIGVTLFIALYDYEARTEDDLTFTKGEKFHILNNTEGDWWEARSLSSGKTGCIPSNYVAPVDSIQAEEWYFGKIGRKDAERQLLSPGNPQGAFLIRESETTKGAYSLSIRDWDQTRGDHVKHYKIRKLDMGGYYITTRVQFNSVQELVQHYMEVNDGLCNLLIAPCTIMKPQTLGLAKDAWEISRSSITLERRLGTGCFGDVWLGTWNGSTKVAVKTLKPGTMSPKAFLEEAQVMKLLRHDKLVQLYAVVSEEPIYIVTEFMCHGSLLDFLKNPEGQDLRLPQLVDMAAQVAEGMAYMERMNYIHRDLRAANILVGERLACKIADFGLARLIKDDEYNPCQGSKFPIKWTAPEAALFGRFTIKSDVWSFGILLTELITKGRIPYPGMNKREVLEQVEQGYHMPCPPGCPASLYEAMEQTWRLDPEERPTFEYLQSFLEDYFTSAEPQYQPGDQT

[39] = system: Serine/threonine-protein kinase B-raf (Homo sapiens), P15056 [V600E]; test: Inhibition of BRAF(V600E) at 1 uM; how it was run: as §1
Chain of Serine/threonine-protein kinase B-raf (Homo sapiens), P15056 [V600E] (P15056 whole entry V600E): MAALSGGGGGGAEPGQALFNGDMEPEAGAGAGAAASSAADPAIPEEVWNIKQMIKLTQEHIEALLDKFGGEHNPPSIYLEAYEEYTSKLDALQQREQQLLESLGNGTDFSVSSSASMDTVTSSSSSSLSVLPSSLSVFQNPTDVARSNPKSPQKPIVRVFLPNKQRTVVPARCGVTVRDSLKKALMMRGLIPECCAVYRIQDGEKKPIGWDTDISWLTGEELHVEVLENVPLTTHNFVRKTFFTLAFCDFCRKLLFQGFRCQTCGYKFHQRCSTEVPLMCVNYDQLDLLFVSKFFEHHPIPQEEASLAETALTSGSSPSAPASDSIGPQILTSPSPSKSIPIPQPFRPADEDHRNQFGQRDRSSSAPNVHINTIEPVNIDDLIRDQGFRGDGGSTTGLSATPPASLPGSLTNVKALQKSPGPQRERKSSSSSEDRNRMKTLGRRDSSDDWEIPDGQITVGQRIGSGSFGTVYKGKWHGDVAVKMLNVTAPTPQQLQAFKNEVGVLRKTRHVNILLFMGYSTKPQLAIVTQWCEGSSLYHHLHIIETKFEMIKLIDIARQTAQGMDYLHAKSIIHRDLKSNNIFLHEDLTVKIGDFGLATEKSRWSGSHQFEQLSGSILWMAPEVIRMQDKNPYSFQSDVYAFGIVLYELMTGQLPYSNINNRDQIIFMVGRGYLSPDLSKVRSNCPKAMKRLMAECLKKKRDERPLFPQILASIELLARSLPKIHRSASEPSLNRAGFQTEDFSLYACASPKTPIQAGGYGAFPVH

[40] = system: HCT-116; test: Cell cycle arrest in Rb-competent human HCT116 cells assessed as reduction in S phase after 24 hrs using BrdUrd staining by FACS analysis; assay type: functional, cell-based; conditions: HCT-116, 24 h
How it was run: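 Asynchronous HCT-116 cells treated 24 h with increasing inhibitor doses, then given a 30-min BrdUrd pulse before harvest. Percentage of BrdUrd-positive cells measured by FACS; IC50 taken as the dose reducing S phase to 50% of control.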

[41] = target: Ephrin type-A receptor 3 (Homo sapiens) (UniProt P29320); test: Inhibition of EPHA3 at 1 uM
[42] = target: Cyclin-G-associated kinase (Homo sapiens) (UniProt O14976); test: Inhibition of GAK at 1 uM
[43] = target: cAMP-dependent protein kinase catalytic subunit alpha (Homo sapiens) (UniProt P17612); test: Inhibition of PKA catalytic subunit alpha at 1 uM
[44] = target: BMP-2-inducible protein kinase (Homo sapiens) (UniProt Q9NSY1); test: Inhibition of BIKE at 1 uM; how it was run: as §1

inhibition [1]: 97%
inhibition [2]: < 50%
inhibition [3]: < 50%
inhibition [4]: < 50%
inhibition [5]: < 50%
inhibition [6]: < 50%
inhibition [7]: < 50%
inhibition [8]: < 50%
inhibition [9]: < 50%
inhibition [10]: < 50%
inhibition [11]: < 50%
inhibition [12]: 66%
inhibition [13]: < 50%
inhibition [14]: < 50%
inhibition [15]: < 50%
inhibition [16]: < 50%
inhibition [17]: < 50%
inhibition [18]: < 50%
inhibition [19]: < 50%
inhibition [20]: < 50%
inhibition [21]: 89%
inhibition [22]: 87%
inhibition [23]: < 50%
inhibition [24]: < 50%
inhibition [26]: < 50%
inhibition [27]: < 50%
inhibition [28]: < 50%
inhibition [29]: 99%
inhibition [30]: 86%
inhibition [31]: < 50%
inhibition [32]: < 50%
inhibition [33]: < 50%
inhibition [34]: 99%
inhibition [35]: < 50%
inhibition [36]: < 50%
inhibition [37]: 98%
inhibition [38]: < 50%
inhibition [39]: < 50%
IC50 [40]: 3.9 µM
IC90 [40]: 6.1 µM
inhibition [41]: < 50%
inhibition [42]: 100%
inhibition [43]: < 50%
inhibition [44]: < 50%
SMILES: CN1CCN(c2ccc(Nc3nc(N)c(C(=O)c4ccc5c(c4)OCCO5)s3)cc2)CC1
inhibition [25]: < 50%
